Measurements: ChEMBL document CHEMBL5230083, “Novel 2, 5-diketopiperazine derivatives as potent selective histone deacetylase 6 inhibitors: Rational design, synthesis and antiproliferative activity” (Eur J Med Chem, 2020)
The source made the active and inactive calls. The rule behind the calls is not given here.

Tests used:
[1] = molecular target: Histone deacetylase 3 (Homo sapiens) (UniProt O15379); assay: Inhibition of HDAC3 (unknown origin) using Fluor de lys as substrate by fluorescence based analysis
Procedure, shortened: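 Fluor de Lys fluorogenic substrate/developer activity assay, run by a contract lab. […] Experiments were run in duplicate.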

Histone deacetylase 4 = Histone deacetylase 4 (Homo sapiens, UniProt P56524); assay: Inhibition of HDAC4 (unknown origin) using Fluor de lys as substrate by fluorescence based analysis
Histone deacetylase 5 = Histone deacetylase 5 (Homo sapiens, UniProt Q9UQL6); assay: Inhibition of HDAC5 (unknown origin) using Fluor de lys as substrate by fluorescence based analysis
Histone deacetylase 9 = Histone deacetylase 9 (Homo sapiens, UniProt Q9UKV0); assay: Inhibition of HDAC9 (unknown origin) using Fluor de lys as substrate by fluorescence based analysis
[2] = molecular target: Polyamine deacetylase HDAC10 (Homo sapiens, UniProt Q969S8); assay: Inhibition of HDAC10 (unknown origin) incubated for 1 hr by TR-FRET analysis
Histone deacetylase 11 = Histone deacetylase 11 (Homo sapiens, UniProt Q96DB2); assay: Inhibition of HDAC11 (unknown origin) using Fluor de lys as substrate by fluorescence based analysis
[3] = molecular target: Protein deacetylase HDAC6 (Homo sapiens) (UniProt Q9UBN7); assay: Inhibition of HDAC6 in human HCT-116 cells assessed as increase in acetylated alpha-tubulin level incubated for 24 hrs by Western blot analysis; format: cell-based; settings: dose 0.1-10 µM
Procedure, shortened: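 HCT116 cells were seeded overnight, then treated at 0.1, 1 and 10 μM for 24 h. Cells were lysed with protein extraction reagent plus EDTA-free protease inhibitors. 30 µg protein per sample was resolved by SDS-PAGE and blotted to nitrocellulose. Ac-α-tubulin and Ac-H3 were probed and detected by ECL.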

RPMI-8226 = assay: Antiproliferative activity against human RPMI-8226 cells assessed as cell growth at 10 uM incubated for 48 hrs by SRB assay relative to control; format: functional; settings: read-out: Activity
Procedure, shortened: (§1)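 Single-concentration screen at 10 μM run by NCI on its NCI-60 human tumour panel (blood, lung, colon, CNS, melanoma, ovary, kidney, prostate, breast), following the NCI-60 published methodology. Read-out is growth percent relative to untreated cells.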

EKVX = assay: Antiproliferative activity against human EKVX cells assessed as cell growth at 10 uM incubated for 48 hrs by SRB assay relative to control; format: functional; settings: read-out: Activity; procedure, shortened: as §1
NCI-H226 = assay: Antiproliferative activity against human NCI-H226 cells assessed as cell growth at 10 uM incubated for 48 hrs by SRB assay relative to control; format: functional; settings: read-out: Activity; procedure, shortened: as §1
HCC 2998 = assay: Antiproliferative activity against human HCC 2998 cells assessed as cell growth at 10 uM incubated for 48 hrs by SRB assay relative to control; format: functional; settings: read-out: Activity; procedure, shortened: as §1
SW-620 = assay: Antiproliferative activity against human SW620 cells assessed as cell growth at 10 uM incubated for 48 hrs by SRB assay relative to control; format: functional; settings: read-out: Activity
Procedure, shortened: (§2)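 NCI-60 single-dose screen: compounds tested at 10 μM, and growth percent of each cell line calculated. The full method follows the NCI DTP protocol.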

SNB-75 = assay: Antiproliferative activity against human SNB-75 cells assessed as cell growth at 10 uM incubated for 48 hrs by SRB assay relative to control; format: functional; settings: read-out: Activity; procedure, shortened: as §2
MDA-MB-435 = assay: Antiproliferative activity against human MDA-MB-435 cells assessed as cell growth at 10 uM incubated for 48 hrs by SRB assay relative to control; format: functional; settings: read-out: Activity; procedure, shortened: as §1
PC-3 = assay: Antiproliferative activity against human PC-3 cells assessed as cell growth at 10 uM incubated for 48 hrs by SRB assay relative to control; format: functional; settings: read-out: Activity; procedure, shortened: as §1
MDA-MB-468 = assay: Antiproliferative activity against human MDA-MB-468 cells assessed as cell growth at 10 uM incubated for 48 hrs by SRB assay relative to control; format: functional; settings: read-out: Activity; procedure, shortened: as §1
Homo sapiens [4] = organism: Homo sapiens; assay: Selectivity index, ratio of IC50 for inhibition of HDAC1 (unknown origin) to IC50 for inhibition of HDAC6 (unknown origin)
Procedure, shortened: (§3)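 Ratio of IC50 values, each from a Fluor de Lys fluorogenic HDAC assay run in duplicate.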

Homo sapiens [5] = organism: Homo sapiens; assay: Selectivity index, ratio of IC50 for inhibition of HDAC8 (unknown origin) to IC50 for inhibition of HDAC6 (unknown origin); procedure, shortened: as §3
OVCAR-4 = assay: Antiproliferative activity against human OVCAR-4 cells assessed as cell growth at 10 uM incubated for 48 hrs by SRB assay relative to control; format: functional; settings: read-out: Activity; procedure, shortened: as §1
A549 [6] = assay: Antiproliferative activity against human A549 cells assessed as inhibition of cell growth incubated for 72 hrs by alamar blue assay; format: functional, cell-based; settings: A549, 72 h
Procedure, shortened: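 Cells grown in IMDM with 20% FBS and penicillin/streptomycin at 37 °C, 5% CO2. Compound added to plated cells for 72 h. Alamar blue (1 mM solution) then added for 5–6 h, and fluorescence read at 530/590 nm. IC50 derived for single-agent treatment.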

A549 [7] = assay: Antiproliferative activity against human A549 cells assessed as inhibition of cell growth incubated for 72 hrs in presence of adriamycin by alamar blue assay; format: functional, cell-based; settings: A549, 72 h
Procedure, shortened: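 Alamar blue assay in IMDM/20% FBS at 37 °C, 5% CO2. Cells were exposed to the two agents together for 72 h, with 5–6 h Alamar blue and fluorescence at 530/590 nm. IC50 in combination was determined. CI50 = IC50Ac/IC50As + IC50Bc/IC50Bs, comparing combination with single-agent IC50s.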

A549 [8] = assay: Synergistic antiproliferative activity against human A549 cells assessed as combination index incubated for 72 hrs presence of adriamycin by alamar blue assay; format: functional
[9] = Microsomal stability in human liver microsomes assessed as half life at 0.5 uM prewarmed for 5 mins followed by NADPH addition and measured for 90 mins by LC-MS/MS analysis; format: ADME, Microsome; settings: time 95 min
Procedure, shortened: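 Incubation held 0.8 mg/mL human liver microsomes, MgCl2, potassium phosphate buffer pH 7.4 and 0.5 μM compound. After 5 min prewarming at 37 °C, NADPH started the reaction.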

Chain of Protein deacetylase HDAC6 (Homo sapiens) (Q9UBN7 whole entry): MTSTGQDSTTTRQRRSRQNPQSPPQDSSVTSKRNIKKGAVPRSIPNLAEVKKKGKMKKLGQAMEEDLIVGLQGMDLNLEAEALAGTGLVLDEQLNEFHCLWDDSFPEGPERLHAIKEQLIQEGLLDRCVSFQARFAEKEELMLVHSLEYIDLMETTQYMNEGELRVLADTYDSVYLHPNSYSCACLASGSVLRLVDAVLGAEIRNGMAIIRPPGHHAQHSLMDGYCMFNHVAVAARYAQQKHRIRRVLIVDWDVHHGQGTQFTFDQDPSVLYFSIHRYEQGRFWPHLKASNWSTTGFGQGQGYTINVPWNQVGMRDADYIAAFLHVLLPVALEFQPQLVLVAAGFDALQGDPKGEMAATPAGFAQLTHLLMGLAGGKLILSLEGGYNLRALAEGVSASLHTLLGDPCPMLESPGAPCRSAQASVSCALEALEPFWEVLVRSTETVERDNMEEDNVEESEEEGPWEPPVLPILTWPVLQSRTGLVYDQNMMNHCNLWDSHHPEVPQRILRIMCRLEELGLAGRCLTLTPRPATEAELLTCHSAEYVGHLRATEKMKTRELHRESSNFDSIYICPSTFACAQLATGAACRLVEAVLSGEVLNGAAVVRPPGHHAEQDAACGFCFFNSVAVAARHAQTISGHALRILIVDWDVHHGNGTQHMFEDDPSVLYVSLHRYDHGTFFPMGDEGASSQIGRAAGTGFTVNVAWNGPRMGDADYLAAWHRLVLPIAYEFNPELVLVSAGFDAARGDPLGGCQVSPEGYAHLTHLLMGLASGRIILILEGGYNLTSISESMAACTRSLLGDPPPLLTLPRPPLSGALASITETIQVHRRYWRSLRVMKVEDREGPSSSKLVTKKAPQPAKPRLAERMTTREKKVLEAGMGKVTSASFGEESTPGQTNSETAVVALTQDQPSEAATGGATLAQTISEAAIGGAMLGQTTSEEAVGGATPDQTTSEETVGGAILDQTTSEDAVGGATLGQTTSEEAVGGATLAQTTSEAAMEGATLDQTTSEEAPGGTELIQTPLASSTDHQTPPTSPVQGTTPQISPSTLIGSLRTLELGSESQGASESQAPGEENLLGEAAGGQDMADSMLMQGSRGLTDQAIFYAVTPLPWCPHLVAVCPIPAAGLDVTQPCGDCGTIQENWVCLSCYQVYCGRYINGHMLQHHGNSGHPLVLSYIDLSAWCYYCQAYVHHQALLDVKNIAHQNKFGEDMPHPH
Chain of Histone deacetylase 4 (P56524 whole entry): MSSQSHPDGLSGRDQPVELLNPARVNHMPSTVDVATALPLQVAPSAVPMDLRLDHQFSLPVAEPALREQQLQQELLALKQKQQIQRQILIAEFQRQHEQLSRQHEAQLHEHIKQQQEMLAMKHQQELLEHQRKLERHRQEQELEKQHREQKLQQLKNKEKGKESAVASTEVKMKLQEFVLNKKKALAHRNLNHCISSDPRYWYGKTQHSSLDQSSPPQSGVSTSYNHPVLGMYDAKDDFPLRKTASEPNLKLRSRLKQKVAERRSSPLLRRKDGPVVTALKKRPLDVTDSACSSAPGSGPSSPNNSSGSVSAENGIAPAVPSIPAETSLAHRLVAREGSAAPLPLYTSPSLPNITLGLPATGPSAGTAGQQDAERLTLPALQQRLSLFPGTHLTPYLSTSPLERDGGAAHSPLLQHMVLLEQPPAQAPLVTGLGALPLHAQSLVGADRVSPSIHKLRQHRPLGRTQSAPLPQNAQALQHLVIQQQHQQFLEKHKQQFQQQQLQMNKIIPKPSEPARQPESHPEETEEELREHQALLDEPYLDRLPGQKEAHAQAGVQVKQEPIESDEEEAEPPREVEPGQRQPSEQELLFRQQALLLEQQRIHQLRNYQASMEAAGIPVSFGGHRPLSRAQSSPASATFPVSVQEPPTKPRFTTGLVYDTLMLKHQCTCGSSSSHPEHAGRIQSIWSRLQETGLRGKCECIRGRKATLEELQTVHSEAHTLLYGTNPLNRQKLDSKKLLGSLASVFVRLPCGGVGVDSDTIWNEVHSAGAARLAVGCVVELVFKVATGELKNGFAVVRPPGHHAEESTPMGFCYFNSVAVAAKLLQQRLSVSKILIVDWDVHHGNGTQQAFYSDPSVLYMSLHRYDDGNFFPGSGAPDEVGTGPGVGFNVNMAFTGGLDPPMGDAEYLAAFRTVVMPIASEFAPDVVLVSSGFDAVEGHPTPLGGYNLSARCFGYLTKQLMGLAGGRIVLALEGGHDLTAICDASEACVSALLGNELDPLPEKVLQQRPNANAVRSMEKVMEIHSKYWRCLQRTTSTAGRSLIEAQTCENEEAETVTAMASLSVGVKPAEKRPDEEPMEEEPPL
Chain of Histone deacetylase 3 (Homo sapiens) (O15379 whole entry): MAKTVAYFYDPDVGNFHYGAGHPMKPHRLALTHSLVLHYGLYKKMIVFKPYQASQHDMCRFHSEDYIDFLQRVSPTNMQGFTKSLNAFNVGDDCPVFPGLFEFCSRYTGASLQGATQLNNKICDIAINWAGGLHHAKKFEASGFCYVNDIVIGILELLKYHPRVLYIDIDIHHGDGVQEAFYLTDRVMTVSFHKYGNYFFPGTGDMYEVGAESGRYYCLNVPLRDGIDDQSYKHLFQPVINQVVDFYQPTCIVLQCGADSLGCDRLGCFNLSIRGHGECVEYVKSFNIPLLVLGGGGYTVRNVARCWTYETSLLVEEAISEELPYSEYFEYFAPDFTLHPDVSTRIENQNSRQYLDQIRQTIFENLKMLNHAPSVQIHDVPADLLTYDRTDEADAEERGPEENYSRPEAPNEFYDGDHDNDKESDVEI
Chain of Histone deacetylase 5 (Q9UQL6 whole entry): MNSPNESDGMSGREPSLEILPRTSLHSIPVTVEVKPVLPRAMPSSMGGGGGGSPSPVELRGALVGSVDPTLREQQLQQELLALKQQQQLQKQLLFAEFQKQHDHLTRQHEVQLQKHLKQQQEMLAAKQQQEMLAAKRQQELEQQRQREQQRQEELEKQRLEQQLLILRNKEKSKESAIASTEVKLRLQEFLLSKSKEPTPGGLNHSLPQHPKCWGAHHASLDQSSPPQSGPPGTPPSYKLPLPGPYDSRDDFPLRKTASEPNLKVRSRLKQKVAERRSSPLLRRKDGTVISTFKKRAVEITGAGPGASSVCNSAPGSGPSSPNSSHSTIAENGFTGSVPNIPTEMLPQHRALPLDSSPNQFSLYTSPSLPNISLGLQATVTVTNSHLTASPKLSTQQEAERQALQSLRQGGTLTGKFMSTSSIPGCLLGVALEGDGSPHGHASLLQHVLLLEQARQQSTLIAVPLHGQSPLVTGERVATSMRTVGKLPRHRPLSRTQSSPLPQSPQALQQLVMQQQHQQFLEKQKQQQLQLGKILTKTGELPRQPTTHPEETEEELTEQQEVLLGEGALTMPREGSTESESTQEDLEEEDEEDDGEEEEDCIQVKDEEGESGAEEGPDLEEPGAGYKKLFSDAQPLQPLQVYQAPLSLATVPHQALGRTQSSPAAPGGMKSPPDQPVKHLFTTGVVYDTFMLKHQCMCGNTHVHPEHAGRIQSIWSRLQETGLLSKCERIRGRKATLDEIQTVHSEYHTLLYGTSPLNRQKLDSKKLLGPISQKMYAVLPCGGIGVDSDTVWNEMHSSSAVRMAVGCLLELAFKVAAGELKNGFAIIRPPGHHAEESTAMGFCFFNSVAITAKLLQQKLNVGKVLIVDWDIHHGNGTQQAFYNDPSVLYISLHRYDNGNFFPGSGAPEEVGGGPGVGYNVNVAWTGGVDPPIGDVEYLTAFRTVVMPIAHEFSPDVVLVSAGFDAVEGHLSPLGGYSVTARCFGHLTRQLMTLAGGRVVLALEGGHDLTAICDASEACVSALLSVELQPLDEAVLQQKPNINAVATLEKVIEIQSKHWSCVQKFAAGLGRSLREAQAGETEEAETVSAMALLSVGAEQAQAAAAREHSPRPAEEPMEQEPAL
Chain of Histone deacetylase 9 (Q9UKV0 whole entry): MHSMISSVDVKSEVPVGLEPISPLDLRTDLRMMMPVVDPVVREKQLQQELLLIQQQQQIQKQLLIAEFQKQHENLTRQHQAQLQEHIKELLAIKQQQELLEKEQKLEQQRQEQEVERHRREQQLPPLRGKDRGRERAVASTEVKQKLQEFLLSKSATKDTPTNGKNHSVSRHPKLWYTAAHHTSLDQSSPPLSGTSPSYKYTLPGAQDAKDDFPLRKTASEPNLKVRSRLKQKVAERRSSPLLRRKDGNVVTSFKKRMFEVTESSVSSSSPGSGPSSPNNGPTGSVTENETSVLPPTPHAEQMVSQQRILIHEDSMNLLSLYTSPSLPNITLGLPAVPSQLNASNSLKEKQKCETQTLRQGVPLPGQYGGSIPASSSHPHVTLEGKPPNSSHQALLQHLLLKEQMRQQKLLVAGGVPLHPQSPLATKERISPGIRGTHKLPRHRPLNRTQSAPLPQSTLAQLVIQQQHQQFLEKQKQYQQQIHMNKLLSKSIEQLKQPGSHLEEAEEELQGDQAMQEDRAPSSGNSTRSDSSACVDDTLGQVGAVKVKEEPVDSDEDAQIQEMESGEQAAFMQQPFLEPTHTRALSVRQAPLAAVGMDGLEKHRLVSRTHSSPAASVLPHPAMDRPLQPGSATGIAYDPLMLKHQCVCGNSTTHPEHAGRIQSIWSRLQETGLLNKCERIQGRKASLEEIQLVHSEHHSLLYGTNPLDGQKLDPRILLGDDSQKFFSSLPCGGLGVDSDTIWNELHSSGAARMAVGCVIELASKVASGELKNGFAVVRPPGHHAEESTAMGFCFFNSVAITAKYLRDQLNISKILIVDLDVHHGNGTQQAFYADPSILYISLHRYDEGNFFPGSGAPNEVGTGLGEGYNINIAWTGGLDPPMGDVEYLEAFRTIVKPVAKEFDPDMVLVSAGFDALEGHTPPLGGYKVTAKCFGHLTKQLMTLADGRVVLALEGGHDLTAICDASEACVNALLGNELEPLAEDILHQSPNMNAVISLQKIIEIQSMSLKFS

SMILES	growth at 10 µM (RPMI-8226) [%]	growth at 10 µM (EKVX) [%]	growth at 10 µM (HCC 2998) [%]	growth at 10 µM (SW-620) [%]	growth at 10 µM (SNB-75) [%]	growth at 10 µM (MDA-MB-435) [%]	growth at 10 µM (PC-3) [%]	growth at 10 µM (MDA-MB-468) [%]	also measured
O=C1CN(Cc2ccc(C(=O)NO)cc2)C(=O)[C@@H](Cc2c[nH]c3ccccc23)N1	104	106	103	103	94.5	102	97.5	107	inhibition [1]: inactive; IC50 (Histone deacetylase 4): 5.62 µM; IC50 (Histone deacetylase 5): 4.37 µM; IC50 (Histone deacetylase 9): 2.56 µM; IC50 [2]: 0.105 µM; IC50 (Histone deacetylase 11): 1.8 µM; inhibition [3]: Dose-Dependent Effect; growth at 10 µM (NCI-H226): 97.6%
O=C(NO)c1ccc(CN2CC(=O)N(Cc3ccccc3)[C@H](Cc3ccccc3)C2=O)cc1	58.6	88.2	85.9	94.1	69.4	91.3	76.5	79.9	Ratio IC50 (Homo sapiens [4]): 981; Ratio IC50 (Homo sapiens [5]): 15; growth at 10 µM (OVCAR-4): 66.5%; IC50 (A549 [6]): 100 µM; IC50 (A549 [7]): 8.17 µM; CI (A549 [8]): 0.676; half-life at 0.5 µM [9]: 9.7 h
